Measured values reported in ChEMBL document CHEMBL2177069, “Novel peptidomimetic compounds containing redox active chalcogens and quinones as potential anticancer agents” (Eur J Med Chem, 2012).

How the values were obtained:
[1] = system: Saccharomyces cerevisiae; test: Growth inhibition of UFD2-deficient Saccharomyces cerevisiae YDL190C mutant at 20 ug/disc after 24 to 48 hrs by agar diffusion assay; type: functional; conditions: read-out: DIZ
Procedure, shortened: (§1)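 S. cerevisiae deletion mutants or wild type grown on YPD, seeded into liquid agar medium at an optical density of 0.1. 6 mm paper discs soaked with methanolic compound solution were placed on the plates and incubated at 30 °C. Growth was checked after 1 and 2 days, and the inhibition zone diameter was recorded in mm.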

[2] = system: Saccharomyces cerevisiae; test: Growth inhibition of GTT2-deficient Saccharomyces cerevisiae YLL060C mutant at 20 ug/disc after 24 to 48 hrs by agar diffusion assay; type: functional; conditions: read-out: DIZ; procedure, shortened: as §1
[3] = system: Saccharomyces cerevisiae; test: Growth inhibition of WSC4-deficient Saccharomyces cerevisiae YHL028W mutant at 20 ug/disc 24 to 48 hrs by agar diffusion assay; type: functional; conditions: read-out: DIZ; procedure, shortened: as §1
[4] = system: Saccharomyces cerevisiae; test: Growth inhibition of PST2-deficient Saccharomyces cerevisiae YDR032C mutant at 20 ug/disc 24 to 48 hrs by agar diffusion assay; type: functional; conditions: read-out: DIZ; procedure, shortened: as §1
[5] = system: Saccharomyces cerevisiae; test: Growth inhibition of SOD1-deficient Saccharomyces cerevisiae YJR104C mutant at 20 ug/disc after 24 to 48 hrs by agar diffusion assay; type: functional; conditions: read-out: DIZ; procedure, shortened: as §1
[6] = Cytotoxicity against human PHF cells after 24 hrs by MTT assay; type: cell-based
Procedure, shortened: (§2)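 MTT assay. Cells were seeded at 50,000 cells/mL in medium with 10% fetal calf serum and grown for two days at 37 °C, 10% CO2. Serial dilutions of compound were then added for 24 h. MTT was added (final 0.5 mg/mL) for 2 h, and the formazan was pelleted, washed, dissolved in isopropanol with 0.4% HCl and read at 590 nm. IC50 is the concentration giving 50% of untreated-control absorbance, taken from dose-response curves; mean of two parallel experiments.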

[7] = system: A-431; test: Cytotoxicity against human A431 cells after 24 hrs by MTT assay; type: functional, cell-based; conditions: A-431, 24 h; procedure, shortened: as §2
[8] = system: A498; test: Cytotoxicity against human A498 cells after 24 hrs by MTT assay; type: functional, cell-based; conditions: A498, 24 h; procedure, shortened: as §2
[9] = system: MCF7; test: Cytotoxicity against human MCF7 cells after 24 hrs by MTT assay; type: functional, cell-based; conditions: MCF7, 24 h; procedure, shortened: as §2
[10] = system: MDA-MB-468; test: Cytotoxicity against human MDA-MB-468 cells; type: functional
[11] = system: T47D; test: Cytotoxicity against human T47D cells; type: functional
[12] = system: MDA-MB-231; test: Cytotoxicity against human MDA-MB-231 cells; type: functional
[13] = system: UO-31; test: Cytotoxicity against human UO31 cells; type: functional
[14] = system: SN12C; test: Cytotoxicity against human SN12C cells; type: functional
[15] = system: RXF 393; test: Cytotoxicity against human RXF393 cells; type: functional
[16] = system: ACHN; test: Cytotoxicity against human ACHN cells; type: functional
[17] = system: A498; test: Cytotoxicity against human A498 cells; type: functional
[18] = Cytotoxicity against human 786-O cells; type: functional
[19] = system: SK-OV-3; test: Cytotoxicity against human SKOV3 cells; type: functional
[20] = system: NCI/ADR-RES; test: Cytotoxicity against human NCI/ADR-RES cells; type: functional
[21] = system: OVCAR-4; test: Cytotoxicity against human OVCAR4 cells; type: functional
[22] = system: OVCAR-5; test: Cytotoxicity against human OVCAR5 cells; type: functional
[23] = system: SK-MEL-28; test: Cytotoxicity against human SK-MEL-28 cells; type: functional

Compound `CC1=C(SCCC(=O)OC(C[Se]C2=C(C)C(=O)c3ccccc3C2=O)C(=O)NCCCCCC(=O)OCc2ccccc2)C(=O)c2ccccc2C1=O` (stereo unspecified) has a zone of inhibition at 20 µg/disc [1] of 0 mm, a zone of inhibition at 20 µg/disc [2] of 12 mm and a zone of inhibition at 20 µg/disc [3] of 16 mm. For the same compound, the zone of inhibition at 20 µg/disc [4] was 11 mm, the zone of inhibition at 20 µg/disc [5] was 16 mm and the IC50 [6] was 5 µM. The IC50 [7] was 6 µM, the IC50 [8] was 5 µM and the IC50 [9] was 10 µM. The GI50 [10] was 3.02 µM, the LC50 [10] was 37.2 µM and the TGI ([10]; read-out: pTGI (converted)) was 8.51 µM. For the same compound, the GI50 [11] was 17.8 µM, the LC50 [11] was over 100 µM and the TGI ([11]; read-out: pTGI (converted)) was 51.3 µM. The GI50 [12] was 6.76 µM, the LC50 [12] was 55 µM and the TGI ([12]; read-out: pTGI (converted)) was 21.9 µM. For the same compound, the GI50 [13] was 2.51 µM, the LC50 [13] was 50.1 µM and the TGI ([13]; read-out: pTGI (converted)) was 15.1 µM. The GI50 [14] was 4.68 µM, the LC50 [14] was 57.5 µM and the TGI ([14]; read-out: pTGI (converted)) was 16.6 µM. It also gave a GI50 [15] of 14.8 µM, an LC50 [15] of 53.7 µM and a TGI ([15]; read-out: pTGI (converted)) of 28.2 µM. It also gave a GI50 [16] of 12 µM, an LC50 [16] of 63.1 µM and a TGI ([16]; read-out: pTGI (converted)) of 27.5 µM. The GI50 [17] was 12 µM, the LC50 (50% lethal concentration) [17] was over 100 µM and the TGI ([17]; read-out: pTGI (converted)) was over 100 µM. It also gave a GI50 ([18]; 786-0) of 4.68 µM, an LC50 ([18]; 786-0) of 38 µM and a TGI ([18]; 786-0, read-out: pTGI (converted)) of 14.1 µM. For the same compound, the GI50 [19] was 7.08 µM, the LC50 [19] was 44.7 µM and the TGI ([19]; read-out: pTGI (converted)) was 19.5 µM. It also gave a GI50 [20] of 4.57 µM, a CC50 ([20]; read-out: pLC50 (the source's name) (converted)) of 81.3 µM and a TGI ([20]; read-out: pTGI (converted)) of 18.2 µM. The GI50 [21] was 12.3 µM, the LC50 [21] was 51.3 µM and the TGI ([21]; read-out: pTGI (converted)) was 25.1 µM. It also gave a GI50 [22] of 5.01 µM, an LC50 [22] of 61.7 µM and a TGI ([22]; read-out: pTGI (converted)) of 18.6 µM. For the same compound, the GI50 [23] was 11.7 µM, the LC50 [23] was 51.3 µM and the TGI ([23]; read-out: pTGI (converted)) was 24.5 µM.
